By IC50 is commonly meant the midpoint of a concentration-inhibition curve. Low readings indicate inhibition by little substance, high ones a need for much substance.

Square brackets hold non-standard residues; d marks the D form. Peptide text beside a SMILES is read from it. Aoc = NCCCCCCCC(=O)O

This experiment deals with T1, Growth hormone-releasing hormone receptor (Rattus norvegicus, UniProt Q02644).
T1 sequence (Q02644 whole entry): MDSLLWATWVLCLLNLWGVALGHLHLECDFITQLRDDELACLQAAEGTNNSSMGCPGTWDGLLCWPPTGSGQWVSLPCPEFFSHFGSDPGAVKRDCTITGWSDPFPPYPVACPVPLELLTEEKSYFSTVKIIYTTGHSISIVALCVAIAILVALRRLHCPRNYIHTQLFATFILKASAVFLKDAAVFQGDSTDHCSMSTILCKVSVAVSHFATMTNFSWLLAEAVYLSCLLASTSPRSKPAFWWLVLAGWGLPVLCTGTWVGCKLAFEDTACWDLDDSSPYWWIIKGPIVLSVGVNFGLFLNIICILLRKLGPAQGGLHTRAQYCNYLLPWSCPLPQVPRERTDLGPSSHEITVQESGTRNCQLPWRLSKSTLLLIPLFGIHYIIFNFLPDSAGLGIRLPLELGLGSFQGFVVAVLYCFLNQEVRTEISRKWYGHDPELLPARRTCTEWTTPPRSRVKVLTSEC
The experiment is described as follows: Compound was tested to Inhibit [125I]-Growth hormone-releasing factor in rat adenopituitary homogenates. In short, it runs like this:
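Anterior pituitaries from 2-month-old male Sprague-Dawley rats homogenized in ice-cold 50 mM Tris-HCl pH 7.4 with 5 mM MgCl2, 5 mM EDTA. Homogenate (70–75 µg protein) incubated with 35–50 pM [125I-Tyr10]hGRF(1-44)NH2 and peptide at 0–1000 nM in Tris-HCl buffer pH 7.4 with 5 mM EDTA, 5 mM MgCl2, 0.42% BSA, 60 min at 23 °C. Nonspecific binding defined with 2.4 µM rGRF(1-29)NH2. Bound fraction separated by centrifugation and gamma-counted. IC50 fitted with LIGAND. Mean ± SEM of three experiments, each in duplicate or triplicate.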
Regarding H-ADAIFTSSYRRILGQLYARKLLHEIMNR-NH2, the half-maximal inhibitory concentration (IC50) amounted to 0.0442 µM.

`CC[C@H](C)[C@H](NC(=O)[C@H](C)NC(=O)[C@H](CC(=O)O)NC(=O)[C@H](C)NC(=O)[C@H](Cc1ccc(O)cc1)NC(=O)CCCN)C(=O)N[C@@H](Cc1ccccc1)C(=O)N[C@H](C(=O)N[C@@H](CC(N)=O)C(=O)N[C@@H](CO)C(=O)N[C@@H](Cc1ccc(O)cc1)C(=O)N[C@@H](CCCNC(=N)N)C(=O)N[C@@H](CCCCN)C(=O)N[C@H](C(=O)N[C@@H](CC(C)C)C(=O)NCC(=O)N[C@@H](CCC(N)=O)C(=O)N[C@@H](CC(C)C)C(=O)N[C@@H](CO)C(=O)N[C@@H](C)C(=O)N[C@@H](CCCNC(=N)N)C(=O)N[C@@H](CCCCN)C(=O)N[C@@H](CC(C)C)C(=O)N[C@@H](CC(C)C)C(=O)N[C@@H](CCC(N)=O)C(=O)N[C@@H](CC(=O)O)C(=O)N[C@H](C(=O)N[C@@H](CCSC)C(=O)N[C@@H](CO)C(=O)N[C@@H](CCCNC(=N)N)C(N)=O)[C@@H](C)CC)C(C)C)[C@@H](C)O`: 0.0137 µM corresponded to half-maximal inhibition (IC50).

In the case of `CC[C@H](C)[C@H](NC(=O)[C@H](C)NC(=O)[C@H](CC(=O)O)NC(=O)[C@H](C)NC(=O)[C@H](Cc1ccc(O)cc1)NC(=O)CCCCCN)C(=O)N[C@@H](Cc1ccccc1)C(=O)N[C@H](C(=O)N[C@@H](CC(N)=O)C(=O)N[C@@H](CO)C(=O)N[C@@H](Cc1ccc(O)cc1)C(=O)N[C@@H](CCCNC(=N)N)C(=O)N[C@@H](CCCCN)C(=O)N[C@H](C(=O)N[C@@H](CC(C)C)C(=O)NCC(=O)N[C@@H](CCC(N)=O)C(=O)N[C@@H](CC(C)C)C(=O)N[C@@H](CO)C(=O)N[C@@H](C)C(=O)N[C@@H](CCCNC(=N)N)C(=O)N[C@@H](CCCCN)C(=O)N[C@@H](CC(C)C)C(=O)N[C@@H](CC(C)C)C(=O)N[C@@H](CCC(N)=O)C(=O)N[C@@H](CC(=O)O)C(=O)N[C@H](C(=O)N[C@@H](CCSC)C(=O)N[C@@H](CO)C(=O)N[C@@H](CCCNC(=N)N)C(N)=O)[C@@H](C)CC)C(C)C)[C@@H](C)O`, it took 0.0066 µM to reach half-maximal inhibition (IC50).

Regarding H-YADAIFTNSYRKVLGQLSARLLQDIMSR-NH2, the IC50 was > 1 µM.

On to H-YADAIFTNSYRKVLGQLSALLQDIMSR-NH2, for which the IC50 is > 1 µM.

`CC[C@H](C)[C@H](NC(=O)[C@H](C)NC(=O)[C@H](CC(=O)O)NC(=O)[C@H](C)NC(=O)[C@@H](N)Cc1ccc(O)cc1)C(=O)N[C@@H](Cc1ccccc1)C(=O)N[C@H](C(=O)N[C@@H](CC(N)=O)C(=O)N[C@@H](CO)C(=O)N[C@@H](Cc1ccc(O)cc1)C(=O)N[C@@H](CCCNC(=N)N)C(=O)N[C@@H](CCCCN)C(=O)N[C@H](C(=O)N[C@@H](CC(C)C)C(=O)NCC(=O)N[C@@H](CCC(N)=O)C(=O)N[C@@H](CC(C)C)C(=O)N[C@@H](CO)C(=O)N[C@@H](C)C(=O)N[C@@H](CCCNC(=N)N)C(=O)N[C@@H](CCCCN)C(=O)N[C@@H](CC(C)C)C(=O)N[C@@H](CC(C)C)C(=O)N[C@@H](CCC(N)=O)C(=O)N[C@@H](CC(=O)O)C(=O)N[C@H](C(=O)N[C@@H](CCSC)C(=O)N[C@@H](CO)C(=O)N[C@@H](CCCNC(=N)N)C(N)=O)[C@@H](C)CC)C(C)C)[C@@H](C)O` came in with a half-maximal inhibitory concentration (IC50) of 0.0056 µM.

H-YADAIFTNSYRKVLGQLSARKLLQDIR-NH2 yielded an IC50 of 0.12 µM.

H-YADAIFTSYRKVLGQLSARKLLQDIMSR-NH2 showed a 50% inhibitory concentration (IC50) of 0.095 µM.

Regarding `CC[C@H](C)[C@H](NC(=O)[C@H](C)NC(=O)[C@H](CC(=O)O)NC(=O)[C@H](C)NC(=O)[C@@H](N)Cc1ccc(O)cc1)C(=O)N[C@@H](Cc1ccccc1)C(=O)N[C@H](C(=O)N[C@@H](CC(N)=O)C(=O)N[C@@H](CO)C(=O)N[C@@H](Cc1ccc(O)cc1)C(=O)N[C@@H](CCCN=C(N)N)C(=O)N[C@@H](CCCCN)C(=O)NCCCCCCCC(=O)N[C@@H](CCC(N)=O)C(=O)N[C@@H](CC(C)C)C(=O)N[C@@H](CO)C(=O)N[C@@H](C)C(=O)N[C@@H](CCCN=C(N)N)C(=O)N[C@@H](CCCCN)C(=O)N[C@@H](CC(C)C)C(=O)N[C@@H](CC(C)C)C(=O)N[C@@H](CCC(N)=O)C(=O)N[C@@H](CC(=O)O)C(=O)N[C@H](C(=O)N[C@@H](CCSC)C(=O)N[C@@H](CO)C(=O)N[C@@H](CCCN=C(N)N)C(N)=O)[C@@H](C)CC)[C@@H](C)O` (H-YADAIFTNSYRK[Aoc]QLSARKLLQDIMSR-NH2), the half-maximal inhibitory concentration (IC50) is > 1 µM.

These data come from ChEMBL document CHEMBL1126044, “Affinity of human growth hormone-releasing factor (1-29)NH2 analogues for GRF binding sites in rat adenopituitary” (J Med Chem, 1992).
